{"data": "Published values collected from several papers", "cell line": "MCF7", "observed": "cell growth or viability"}
{"Compound": "CCOc1cc(-c2nc3ccc(C)cc3[nH]2)ccc1O", "technique": "MTT", "time": "48 h", "endpoint": "IC50", "result": "54.9 µM"}
{"Compound": "CCCCCCCCCCCCNC(=O)NCCCC[C@H](NS(C)(=O)=O)C(=O)N[C@H](C)C(=O)N[C@@H](CCCNC(=N)N)C(N)=O", "technique": "MTT", "time": "72 h", "endpoint": "EC50", "result": "69.2 to 78.9 µM"}
{"Compound": "Cc1ccc2nc(-c3ccc([N+](=O)[O-])cc3)[nH]c2c1", "technique": "MTT", "time": "48 h", "endpoint": "IC50", "result": "10.5 µM"}
{"Compound": "COc1ccc(C(=O)/C=C/c2cccc3ccccc23)cc1S(N)(=O)=O", "technique": "SRB", "tested at": "10 µM", "endpoint": "inhibition", "result": "160%"}
{"Compound": "COc1cc(C(CC(=O)c2ccc(Br)cc2)NCCc2ccc(O)c(O)c2)ccc1O (stereo not drawn)", "technique": "MTT", "endpoint": "TGI", "result": "0.4 µM"}
{"Compound": "CCCCCCCCCCCCNC(=S)NCCCC[C@H](NC(=O)OCc1ccccc1)C(=O)N[C@@H](C)C(=O)N[C@@H](CCCNC(=N)N)C(N)=O", "technique": "MTT", "time": "72 h", "endpoint": "EC50", "result": "64.7 to 76.6 µM"}
{"Compound": "COc1cc(C(CC(N)=O)NCCc2ccc(O)c(O)c2)ccc1O (stereo not drawn)", "technique": "MTT", "endpoint": "TGI", "result": "52 µM"}
{"Compound": "COc1ccc(-c2c(Cc3ccccc3)[nH]c(=NC(=O)c3ccccc3F)n2C)cc1", "endpoint": "EC50", "result": "1.4 µM"}
{"Compound": "Clc1ccc(-c2nc3ccccc3n2Cc2ccccc2)cc1Cl", "technique": "MTT", "endpoint": "IC50", "result": "62.4 µM"}
{"Compound": "COc1cc(C(CC(=O)c2ccc([N+](=O)[O-])cc2)NCCc2ccc(O)c(O)c2)ccc1O (stereo not drawn)", "technique": "MTT", "endpoint": "TGI", "result": "0.29 µM"}
{"Compound": "CSc1ccc(-c2nc3ccc(C)cc3n2Cc2ccccc2)cc1", "technique": "MTT", "endpoint": "IC50", "result": "29 µM"}
{"Compound": "COc1ccc(C(=O)/C=C/c2c(F)cccc2Cl)cc1S(N)(=O)=O", "technique": "SRB", "tested at": "10 µM", "endpoint": "inhibition", "result": "105%"}
{"Compound": "Cc1ccc2nc(-c3ccco3)[nH]c2c1", "technique": "MTT", "time": "48 h", "endpoint": "IC50", "result": "> 100 µM"}
{"Compound": "COc1ccccc1/C=C/C(=O)c1ccc(OC)c(S(N)(=O)=O)c1", "technique": "SRB", "tested at": "10 µM", "endpoint": "inhibition", "result": "92%"}
{"Compound": "Cc1ccc2nc(-c3ccc4c(c3)OCO4)[nH]c2c1", "technique": "MTT", "time": "48 h", "endpoint": "IC50", "result": "> 100 µM"}
{"Compound": "COc1ccc(C(=O)/C=C/c2ccc3c(c2)OC(F)(F)O3)cc1S(N)(=O)=O", "technique": "SRB", "tested at": "10 µM", "endpoint": "inhibition", "result": "7%"}
{"Compound": "CCOCCOCCOCCNC(=S)NCCCC[C@H](NS(C)(=O)=O)C(=O)N[C@@H](C)C(=O)N[C@@H](CCCNC(=N)N)C(N)=O", "technique": "MTT", "time": "72 h", "endpoint": "EC50", "result": "> 100 µM"}
{"Compound": "COc1ccc(C(=O)/C=C/c2cccc(Br)c2)cc1S(N)(=O)=O", "technique": "SRB", "tested at": "10 µM", "endpoint": "inhibition", "result": "177%"}
{"Compound": "COc1cc(C(CC(=O)c2ccc(C)cc2)NCCc2ccc(O)c(O)c2)ccc1O (stereo not drawn)", "technique": "MTT", "endpoint": "TGI", "result": "10.1 µM"}
{"Compound": "COc1ccc(C(=O)/C=C/c2cccnc2)cc1S(N)(=O)=O", "technique": "SRB", "tested at": "10 µM", "endpoint": "inhibition", "result": "93%"}
{"Compound": "CC/C(=C(\\c1ccccc1)c1ccc(OCCN(C)C)cc1)c1ccccc1", "technique": "ATP luminescence", "time": "72 h", "endpoint": "EC90", "result": "32.2 µM"}
{"Compound": "COc1cc(CNC(=O)CCCC/C=C/C(C)C)ccc1O", "technique": "SRB", "tested at": "10 µM", "endpoint": "inhibition", "result": "24%"}
{"Compound": "COc1ccc(C(=O)/C=C/c2ccccc2Br)cc1S(N)(=O)=O", "technique": "SRB", "tested at": "10 µM", "endpoint": "inhibition", "result": "171%"}
{"Compound": "Clc1ccc(-c2nc3ccccc3n2Cc2ccccc2)cc1", "technique": "MTT", "endpoint": "IC50", "result": "40.2 µM"}
{"Compound": "COc1ccc(C(=O)/C=C/c2cccc(Cl)c2Cl)cc1S(N)(=O)=O", "technique": "SRB", "tested at": "10 µM", "endpoint": "inhibition", "result": "140%"}
{"Compound": "Clc1ccc(-c2nc3ccccc3[nH]2)c(Cl)c1", "technique": "MTT", "time": "48 h", "endpoint": "IC50", "result": "55.8 µM"}
{"Compound": "C[C@]12CC[C@@H]3c4ccc(O)cc4CC[C@H]3[C@@H]1CC[C@@H]2O", "technique": "ATP luminescence", "time": "72 h", "endpoint": "EC50", "result": "22.5 µM"}
